The values that follow come from ChEMBL document CHEMBL4330080, “Hydroxyazole scaffold-based Plasmodium falciparum dihydroorotate dehydrogenase inhibitors: Synthesis, biological evaluation and X-ray structural studies” (Eur J Med Chem, 2019).

Series [1] is described as follows: Dissociation constant, pKa of the compound by potentiometric analysis. It counts as physicochemical.
Series [2] addresses T1, Dihydroorotate dehydrogenase (Plasmodium falciparum, UniProt Q54A96).
T1 sequence (Q54A96 whole entry): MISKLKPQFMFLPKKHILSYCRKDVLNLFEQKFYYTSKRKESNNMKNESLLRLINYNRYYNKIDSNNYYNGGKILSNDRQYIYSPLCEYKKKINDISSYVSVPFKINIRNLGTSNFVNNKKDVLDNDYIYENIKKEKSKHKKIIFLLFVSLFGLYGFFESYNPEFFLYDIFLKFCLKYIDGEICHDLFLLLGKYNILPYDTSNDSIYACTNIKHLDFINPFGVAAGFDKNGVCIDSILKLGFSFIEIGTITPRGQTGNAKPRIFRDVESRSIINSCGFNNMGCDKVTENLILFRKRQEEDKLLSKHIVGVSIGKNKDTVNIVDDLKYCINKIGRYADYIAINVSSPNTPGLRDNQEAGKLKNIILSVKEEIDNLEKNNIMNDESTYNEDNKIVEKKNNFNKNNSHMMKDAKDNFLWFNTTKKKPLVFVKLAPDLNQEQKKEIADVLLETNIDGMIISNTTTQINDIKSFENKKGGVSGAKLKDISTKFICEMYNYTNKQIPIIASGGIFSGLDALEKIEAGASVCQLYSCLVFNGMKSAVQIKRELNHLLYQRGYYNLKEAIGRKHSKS
In words: Inhibition of Plasmodium falciparum recombinant N-terminal His6-tagged DHODH (159-569 residues) expressed in Escherichia coli BL21(DE3) using DHO as substrate measured every min for 5 mins by DCPI dye-based photometric analysis. The procedure, abridged: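 N-terminally truncated recombinant enzyme, His-tag IMAC then size exclusion purified, in 50 mM Tris/HCl pH 7.8, 150 mM KCl, 0.1% Triton X-100 with 60 μM DCIP and 20 μM decylubiquinone. Started with 200 μM DHO; initial rate from DCIP absorbance at 600 nm over the first 5 min. IC50 is mean ± SE of three experiments.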

Series [3] in a line: Cytotoxicity against African green monkey COS7 cells after 48 hrs by MTT assay. The note with it: chlorocebus aethiops, COS-7 cells. In kind it is cell-based. The procedure, abridged:
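COS-7 cells in DMEM with 10% heat-inactivated FBS and gentamicin, 37°C, 5% CO2. Seeded at 10⁴ cells/well and left 16 h to adhere. Compounds added at several concentrations for 48 h. MTT added for 4 h, formazan dissolved in acidified Triton/isopropanol, OD read at 570 nm. CC50 from viability relative to control, given with 95% confidence interval of the fit.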
Background: Formazan colour is commonly taken as a measure of viable cells.

For series [4], the target named is Dihydroorotate dehydrogenase (quinone), mitochondrial (Homo sapiens, UniProt Q02127). In words: Inhibition of human recombinant N-terminal GST-tagged DHODH (31 to 395 residues) expressed in Escherichia coli BL21(DE3) using DHO as substrate preincubated for 5 mins followed by substrate addition and measured for 5 mins by DCPI dye-based assay. The procedure, abridged:
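GST-fused enzyme from E. coli, glutathione-affinity purified. Pre-incubated 5 min at 37°C in Tris buffer pH 8.0 with 100 μM coenzyme Q10, 50 μM DCIP and compounds (0.1% DMSO final). Started with 500 μM DHO; DCIP reduction followed at 650 nm over the first 5 min. IC50 is mean ± SE of three experiments.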

Another series relates to Plasmodium falciparum. Nature of the series: Anti-plasmodial activity against synchronized ring stage Plasmodium falciparum 3D7 infected in human erythrocytes assessed as reduction in parasitemia after 48 hrs by Sybr Green I dye-based flow cytometric analysis. It counts as functional, organism-based. The note with it: 3D7, 48 h. The procedure, abridged: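 Parasites kept in O+ human erythrocytes in RPMI 1640 with HEPES pH 7.3, glutamine, glucose, gentamicin, 0.5mM hypoxanthine and 10% human serum, 4% hematocrit, 37°C in 1% O2/5% CO2. Sorbitol-synchronized rings; 1:2 serial dilutions from 300µM at 2% hematocrit, 1-2% parasitemia, 48h. SybrGreen I flow cytometry; triplicate points fitted to log[I] vs response for EC50.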
In general terms: In flow cytometry, cells or beads pass a laser one at a time.

Series [5] is described as follows: Selectivity ratio of IC50 for human recombinant DHODH to IC50 for Plasmodium falciparum recombinant DHODH.

Sequence of Dihydroorotate dehydrogenase (quinone), mitochondrial (Q02127 whole entry, the tested form may be a part): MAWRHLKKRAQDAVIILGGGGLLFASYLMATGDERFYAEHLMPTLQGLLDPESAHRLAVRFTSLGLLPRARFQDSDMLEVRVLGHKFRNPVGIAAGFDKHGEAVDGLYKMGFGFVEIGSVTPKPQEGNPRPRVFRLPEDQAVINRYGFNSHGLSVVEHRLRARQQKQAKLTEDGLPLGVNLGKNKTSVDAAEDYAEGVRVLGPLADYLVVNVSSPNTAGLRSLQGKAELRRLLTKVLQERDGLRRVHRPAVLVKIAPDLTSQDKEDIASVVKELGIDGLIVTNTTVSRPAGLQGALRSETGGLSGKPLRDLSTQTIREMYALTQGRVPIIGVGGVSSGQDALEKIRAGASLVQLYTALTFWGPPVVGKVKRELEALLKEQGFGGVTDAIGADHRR

As usually defined, the pKa is the pH at which an ionisable group is half protonated. In general, IC50 refers to the concentration that inhibits the measured activity by half. The compound `Cn1cc(C(=O)NCC(c2ccccc2)c2ccccc2)c(O)n1` registered a pKa in series [1] of 6.42. Besides, in series [2], the half-maximal inhibitory concentration (IC50) is > 250 µM.

In series [1], `Cc1c(C(=O)NCC(c2ccccc2)c2ccccc2)c(O)nn1C` had a pKa of 6.54. The IC50 in series [2] is > 250 µM.

A word on the CC50: it is the concentration at which the toxic effect on the cells reaches its halfway point. By EC50 is commonly meant the midpoint of the concentration-response curve. As for `Cn1nc(O)c(C(=O)O)c1COc1cccc(C(F)(F)F)c1`, in series [3], the CC50 at 48 h turned out to be 167 µM. The values for the concentration for half-maximal inhibition (IC50) in series [4] and in series [2] were ≥ 200 µM and 2.8 µM, respectively. Also, in the series with Plasmodium falciparum, the EC50 amounted to 40.7 µM.

As to `CCOc1nn(C)c(COc2ccccc2)c1C(=O)O`, in series [2], the half-inhibitory concentration (IC50) was > 250 µM.

Consider `CCOC(=O)c1c(O)nn(C)c1COc1ccccc1`, for which, in series [2], the IC50 was > 250 µM.

As for `Cn1nc(O)c(C(=O)O)c1COc1ccccc1`, the IC50 in series [4] is > 250 µM; in series [2], 19 µM. Moreover, in series [5], the Ratio IC50 was > 13.

In series [1], `O=C(NCC(c1ccccc1)c1ccccc1)c1nonc1O` returned a pKa of 3.33. The half-maximal inhibitory concentration (IC50) in series [4] was > 200 µM; in series [2], 75 µM. Further, in series [5], the Ratio IC50 is > 3.

For the compound `Cn1nc(OCC2CC2)c(C(=O)O)c1COc1ccccc1`, the IC50 in series [2] is > 250 µM.

The compound `O=C(NCc1ccccc1)c1nsnc1O` gave a pKa in series [1] of 3.69. Moreover, the IC50 in series [4] was > 200 µM; in series [2], 35 µM. For the same compound, the Ratio IC50 in series [5] was > 6.

Regarding `Cn1nc(O)c(C(=O)O)c1CSc1ccccc1`, the IC50 in series [4] was > 250 µM; in series [2] it was 25 µM. The Ratio IC50 in series [5] is > 10.

As to `CN(Cc1c(C(=O)O)c(O)nn1C)c1ccccc1`, the IC50 was > 250 µM in series [4] and 23 µM in series [2]. Also, in series [5], the Ratio IC50 is > 10.

In series [3], `Cn1nc(O)c(C(=O)O)c1COc1ccc(C(F)(F)F)cc1` gave a CC50 at 48 h of 152 µM. For the same compound, the IC50 in series [4] was ≥ 200 µM; in series [2], 5.3 µM. The EC50 in the series on Plasmodium falciparum was found to be 26.7 µM.

For `Cn1nc(O)c(C(=O)O)c1CNc1ccccc1`, the IC50 in series [4] was > 250 µM; in series [2], 16 µM. Moreover, the Ratio IC50 in series [5] is > 16.

Turning to `Cn1nc(O)c(C(N)=O)c1COc1ccccc1`, the IC50 in series [2] is > 250 µM.

For the compound `O=C(NCC(c1ccccc1)c1ccccc1)c1nsnc1O`, the pKa in series [1] turned out to be 3.72. The compound further registered a CC50 at 48 h in series [3] of 190 µM. Further, the IC50 in series [4] is > 200 µM; in series [2] it was 12 µM. For the same compound, the concentration for a half-maximal effect (EC50) in the series on Plasmodium falciparum amounted to 35.9 µM.

As for `Cn1nc(OCc2ccccc2)c(C(=O)O)c1COc1ccccc1`, the half-inhibitory concentration (IC50) in series [2] was > 250 µM.
